Compound activity: PubChem, Broad Institute
INS-1E ATP HTS – protection of INS-1E cells from cytokine death, primary screen, ATP luminescence, single point. INS-1E cytokine-induced death, 48 h; normalised: neutral wells 0, positive control 100. protection from cytokine-induced ATP loss, % at 10 µM. 20,000 tested, 0.1% active. AID 488910, 2010;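 active = mean replicate protection from cytokine-induced ATP loss at least 50% and at least 75% of replicates each reaching 50%; inconclusive = meets only one of the two criteria, mean or replicate share; inactive = fails both the mean and replicate share criteria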
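assay system = INS-1E rat insulinoma cells | amount = 8000 cells per well | medium = phenol-red-free RPMI with 5% fetal bovine serum | doses = one compound concentration, pin transfer | timing = 48 h cytokine plus compound treatment, 10 min reagent incubation | also added = IL-1β, TNF-α and IFN-γ cytokine mix | signal = CellTiter-Glo luminescence measuring cellular ATP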
A1 apoptosis 2 – A1 inhibitors via caspase activation, primary screen, cell-based, luminescence, HTS, two replicates; MEF A1-2A-BIM cells, caspase-Glo luminescence, 3 h; percent of clofoctol response, DMSO zero; caspase activation, % (concentration not given with the values); 24,000 tested, under 10 active; AID 2465, 2010; in the data active = caspase activation above about 5.9%; inconclusive = no clear call, values can overlap the other calls; inactive = below about 2.2%
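system = A1-2A-BIM-expressing MEF cells | quantity = 2500 MEF cells/well | dosing = 50 nL compound per well, pinned | schedule = overnight cell settling, then 3 h compound exposure, 37 °C | signal = luminescence from DEVD-luciferin Caspase-Glo reagent, 1:1 in 50 mM HEPES, 1 h RT | read-out = Caspase-3/7 activation, seen as rise in luminescence signal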
T cruzi intra – inhibitors of intracellular Trypanosoma cruzi, primary screen, cell-based, plate reader, single point, set 2 | intracellular Trypanosoma cruzi in host cells | activity score (inhibition), % at 5.01 µM | 22,000 tested, 4.9% active | AID 651903, 2012; in the data active = activity score above about 55%; inconclusive = no clear call, values can overlap the other calls;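 note: parasites and compound incubated about four days before reading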
Numbers stand for hits. The full list was thinned out, with hits kept by preference.

What do the screens show for `C[C@@H]1CN([C@H](C)CO)C(=O)Cc2cc(NS(=O)(=O)c3ccc(F)cc3)ccc2O[C@@H]1CN(C)S(=O)(=O)c1ccc(Cl)cc1`?
INS-1E ATP HTS: inactive; T cruzi intra: 57.7

What do the screens show for `C[C@H]1CN([C@@H](C)CO)C(=O)c2cccc(NC(=O)c3nc4ccccc4s3)c2O[C@H]1CN(C)S(=O)(=O)c1ccc(Cl)cc1`?
INS-1E ATP HTS: inactive; A1 apoptosis 2: inactive; T cruzi intra: inactive

What do the screens show for `C[C@@H]1CN([C@H](C)CO)C(=O)c2cccc(NS(=O)(=O)c3ccc(Cl)cc3)c2O[C@H]1CN(C)Cc1ccc(C(=O)Nc2ccccc2N)cc1`?
INS-1E ATP HTS: inactive; A1 apoptosis 2: inactive; T cruzi intra: 65

How did COC(=O)CCCCCCC(=O)N/N=C/C1(NC(=O)OC(C)(C)C)CCCC1 do in these assays?
INS-1E ATP HTS: inactive; T cruzi intra: inactive

Results for C[C@@H]1CN([C@@H](C)CO)C(=O)Cc2cc(NS(=O)(=O)c3ccc(Cl)cc3)ccc2O[C@@H]1CN(C)Cc1ccccc1 ?
INS-1E ATP HTS: inactive; A1 apoptosis 2: inactive; T cruzi intra: inactive

How did Nc1cccc(COc2ccc(/C=C/C(=O)NO)cc2)c1 do in these assays?
A1 apoptosis 2: inactive

Results for C[C@H]1CN([C@@H](C)CO)C(=O)CCCn2nncc2CO[C@@H]1CN(C)S(=O)(=O)c1ccc(-c2ccccc2)cc1 ?
T cruzi intra: 83.7

Results for C[C@H]1CN([C@@H](C)CO)C(=O)Cc2cc(NC(=O)Nc3cccc4ccccc34)ccc2O[C@@H]1CN(C)CC1CCCCC1 ?
INS-1E ATP HTS: inactive; A1 apoptosis 2: inactive; T cruzi intra: 75.7

Results for C[C@@H]1CN([C@@H](C)CO)C(=O)Cc2cc(NC(=O)Cc3cn(C)c4ccccc34)ccc2O[C@@H]1CN(C)Cc1ccc(Cl)c(Cl)c1 ?
INS-1E ATP HTS: inactive; T cruzi intra: 69.0

Results for C=CCNC(=O)[C@H]1[C@@H]2C(=O)O[C@@H](c3ccccc3)[C@@H](c3ccccc3)N2[C@@H](c2ccccc2OCCO)[C@]12C(=O)N(C(=O)OCCOC)c1ccc(C#CCC(C(=O)OC)C(=O)OC)cc12 ?
A1 apoptosis 2: inactive

Results for C[C@@H]1CN([C@H](C)CO)C(=O)CCCn2nncc2CO[C@H]1CN(C)Cc1ccc(-c2ccccc2)cc1 ?
INS-1E ATP HTS: inactive; T cruzi intra: inactive

What do the screens show for `C[C@@H]1CN([C@@H](C)CO)C(=O)c2cccc(NC(=O)NC3CCCCC3)c2O[C@H]1CN(C)C(=O)Nc1ccccc1`?
INS-1E ATP HTS: inactive; A1 apoptosis 2: inactive; T cruzi intra: inactive

What do the screens show for `COC(=O)CCCCCCC(=O)N/N=C/c1ccc(C#N)cc1`?
INS-1E ATP HTS: inactive; T cruzi intra: inactive

How did C[C@@H]1CCCCO[C@@H](CN(C)C(=O)Nc2ccc(C(F)(F)F)cc2)[C@H](C)CN([C@H](C)CO)C(=O)c2cc(NC(=O)Nc3cccc4ccccc34)ccc2O1 do in these assays?
A1 apoptosis 2: inactive

How did CC(C)=CCC[C@H](C)C/C=N/NC(=O)CCCCCCC(=O)O do in these assays?
INS-1E ATP HTS: inactive; A1 apoptosis 2: inactive; T cruzi intra: inactive

How did CC(C)(C)OC(=O)Nc1cccc(/C=N/NC(=O)c2ccccn2)c1 do in these assays?
INS-1E ATP HTS: inactive; T cruzi intra: inactive

What do the screens show for `C[C@@H]1CN([C@@H](C)CO)C(=O)c2cc(NC(=O)Nc3ccc(C(F)(F)F)cc3)ccc2O[C@@H](C)CCCCO[C@@H]1CN(C)C(=O)C1CCCCC1`?
A1 apoptosis 2: inactive

What do the screens show for `Cc1ccc(S(=O)(=O)N(C)C[C@@H]2Oc3c(NC(=O)c4ccc(-c5nccs5)cc4)cccc3C(=O)N([C@H](C)CO)C[C@@H]2C)cc1`?
INS-1E ATP HTS: inactive; A1 apoptosis 2: inactive; T cruzi intra: 71.1

Results for O=C(NO)c1ccc(C(=O)N/N=C/c2cccnc2Cl)cc1 ?
INS-1E ATP HTS: inactive; A1 apoptosis 2: inactive; T cruzi intra: inactive

What do the screens show for `C[C@H]1CN([C@@H](C)CO)C(=O)c2cccc(NS(=O)(=O)c3ccccc3)c2O[C@H]1CN(C)CC1CC1`?
INS-1E ATP HTS: inactive; A1 apoptosis 2: inactive; T cruzi intra: inactive

What do the screens show for `C[C@@H]1CN([C@@H](C)CO)C(=O)c2cccc(NC(=O)c3ccncc3)c2O[C@@H]1CN(C)Cc1ccc(-c2ccccc2)cc1`?
INS-1E ATP HTS: inactive; T cruzi intra: 58

Results for O=C(O)c1ccc(/C=N/NC(=O)c2ccccc2O)cc1 ?
INS-1E ATP HTS: inactive; T cruzi intra: inactive

Results for O=C(CCCCCCC(=O)Nc1ccccc1O)N/N=C/c1ccc(F)c(Oc2ccccc2)c1 ?
INS-1E ATP HTS: inactive; A1 apoptosis 2: inactive; T cruzi intra: inactive

What do the screens show for `C[C@H]1CN([C@@H](C)CO)C(=O)Cc2cc(NC(=O)Nc3ccc4c(c3)OCO4)ccc2O[C@H]1CN(C)Cc1ccc(C(F)(F)F)cc1`?
INS-1E ATP HTS: inactive; T cruzi intra: 67.7

What do the screens show for `COc1ccc(S(=O)(=O)N(C)C[C@@H]2Oc3c(NS(=O)(=O)c4ccccc4)cccc3C(=O)N([C@H](C)CO)C[C@H]2C)cc1`?
INS-1E ATP HTS: inactive; A1 apoptosis 2: inactive; T cruzi intra: inactive

Results for C[C@@H]1CN([C@@H](C)CO)C(=O)c2cccc(NC(=O)c3ccncc3)c2O[C@@H]1CN(C)Cc1ccc2c(c1)OCO2 ?
INS-1E ATP HTS: inactive; A1 apoptosis 2: inactive; T cruzi intra: inactive

What do the screens show for `Cc1ccc(/C=N/NC(=O)CCCCC(=O)NO)o1`?
INS-1E ATP HTS: inactive; A1 apoptosis 2: inactive; T cruzi intra: inactive

How did O=C(N/N=C/c1ccc2c(c1)OCCO2)c1ccccn1 do in these assays?
INS-1E ATP HTS: inactive; A1 apoptosis 2: inactive; T cruzi intra: inactive

Results for C[C@@H]1CN([C@H](C)CO)C(=O)Cc2cc(NC(=O)Nc3cccc4ccccc34)ccc2O[C@@H]1CN(C)Cc1ccc2c(c1)OCO2 ?
INS-1E ATP HTS: inactive; T cruzi intra: 71.2

How did COc1ccc(S(=O)(=O)Nc2ccc3c(c2)CC(=O)N([C@@H](C)CO)C[C@H](C)[C@@H](CN(C)Cc2ccc(C(=O)Nc4ccccc4N)cc2)O3)cc1 do in these assays?
INS-1E ATP HTS: inactive; A1 apoptosis 2: inactive; T cruzi intra: 58

How did C[C@@H]1CN([C@H](C)CO)C(=O)Cc2cc(NC(=O)Nc3cccc4ccccc34)ccc2O[C@@H]1CN(C)C(=O)Nc1ccc(C(F)(F)F)cc1 do in these assays?
INS-1E ATP HTS: inactive; T cruzi intra: inactive

How did O=C(NO)c1ccc(C(=O)N/N=C/c2ccc(B(O)O)cc2)cc1 do in these assays?
A1 apoptosis 2: inactive

What do the screens show for `Cc1ccc(S(=O)(=O)N(C)C[C@H]2OCCCC[C@@H](C)Oc3ccc(NC(=O)Nc4ccc(C(F)(F)F)cc4)cc3C(=O)N([C@H](C)CO)C[C@@H]2C)cc1`?
INS-1E ATP HTS: inactive; T cruzi intra: 64

How did C[C@@H]1CN([C@H](C)CO)C(=O)c2cccc(NC(=O)Nc3ccc(C(F)(F)F)cc3)c2O[C@@H]1CN(C)C(=O)Nc1ccc(C(F)(F)F)cc1 do in these assays?
INS-1E ATP HTS: inactive; A1 apoptosis 2: inactive; T cruzi intra: 74.7
